Data set [1] is described as follows: Selectivity index, ratio of CC50 for human Huh-7 cells to EC50 for Ebola virus infected in human HuH7 cells. In kind it is toxicity, cell-based. The settings on record: read-out: Ratio CC50/EC50.
Data set [2] in a line: Cytotoxicity against human Huh-7 cells assessed as reduction in cell viability incubated for 3 days by cell-titer glo assay. The settings on record: time 3 day. Type of data set: cell-based. Put shortly:
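Huh7 cells received compound but no virus, in parallel with the infection assay. Viability was read by CellTiter-Glo luminescence. CC50 was derived from a 4-parameter fit to semi-log concentration-response curves.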

The subject of data set [3] is Ebolavirus. Nature of the data set: Antiviral activity against Ebola virus infected in human HuH7 cells assessed as reduction in viral infection pretreated for 2 hrs followed by viral infection and measured after 3 days by ZsGreen fluorescence assay. The settings on record: Orthoebolavirus, Huh-7. Type of data set: functional, organism-based.
Data set [4] addresses T1, NPC intracellular cholesterol transporter 1 (Homo sapiens) (UniProt O15118).
T1 sequence (whole entry): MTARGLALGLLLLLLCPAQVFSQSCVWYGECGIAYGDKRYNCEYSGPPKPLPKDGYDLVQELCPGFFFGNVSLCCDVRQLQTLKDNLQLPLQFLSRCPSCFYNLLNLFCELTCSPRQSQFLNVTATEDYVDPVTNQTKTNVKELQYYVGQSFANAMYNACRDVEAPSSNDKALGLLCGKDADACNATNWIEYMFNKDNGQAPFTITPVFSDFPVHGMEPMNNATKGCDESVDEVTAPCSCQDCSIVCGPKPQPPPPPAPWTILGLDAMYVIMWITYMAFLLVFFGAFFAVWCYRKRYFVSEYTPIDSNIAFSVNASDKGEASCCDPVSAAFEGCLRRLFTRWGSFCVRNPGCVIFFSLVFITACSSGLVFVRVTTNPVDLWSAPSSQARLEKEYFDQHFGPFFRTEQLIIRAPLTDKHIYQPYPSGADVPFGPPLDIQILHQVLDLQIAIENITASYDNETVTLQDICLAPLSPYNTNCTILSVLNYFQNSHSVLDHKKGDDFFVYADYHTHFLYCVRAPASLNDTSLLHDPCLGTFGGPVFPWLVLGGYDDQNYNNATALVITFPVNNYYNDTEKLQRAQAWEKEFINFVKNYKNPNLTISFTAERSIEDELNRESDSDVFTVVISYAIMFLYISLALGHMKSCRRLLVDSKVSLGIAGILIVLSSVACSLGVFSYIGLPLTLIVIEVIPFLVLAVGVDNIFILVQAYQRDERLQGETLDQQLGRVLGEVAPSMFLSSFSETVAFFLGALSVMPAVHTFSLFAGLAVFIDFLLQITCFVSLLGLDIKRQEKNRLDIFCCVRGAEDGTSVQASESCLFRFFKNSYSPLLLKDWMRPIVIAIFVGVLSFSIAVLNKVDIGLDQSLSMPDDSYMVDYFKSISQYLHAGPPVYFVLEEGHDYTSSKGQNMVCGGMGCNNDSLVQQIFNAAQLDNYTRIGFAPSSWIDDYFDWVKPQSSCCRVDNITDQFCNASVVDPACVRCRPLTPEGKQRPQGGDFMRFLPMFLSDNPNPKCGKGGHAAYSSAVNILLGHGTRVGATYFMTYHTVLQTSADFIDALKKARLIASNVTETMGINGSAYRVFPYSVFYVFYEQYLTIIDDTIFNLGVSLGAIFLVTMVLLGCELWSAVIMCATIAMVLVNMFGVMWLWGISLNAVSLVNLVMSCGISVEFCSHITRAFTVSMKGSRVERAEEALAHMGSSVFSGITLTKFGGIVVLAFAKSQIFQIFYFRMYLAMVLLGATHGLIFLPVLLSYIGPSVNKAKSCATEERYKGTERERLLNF
Nature of the data set: Inhibition of NPC1 in human HeLa cells assessed as increase in cholesterol accumulation in subcellular localization at 1 uM incubated for 24 hrs by filipin-staining based immunofluorescence assay. In kind it is cell-based. An outline of the steps: (§1)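 HeLa cells were exposed to compound for 24 h; DMSO vehicle was 0.1% (v/v) final. They were then stained with 0.5 mg/mL filipin in PBS plus 10% FCS for 2 h at RT and imaged on a high-content imager.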

Data set [5] in a line: Inhibition of Ebolavirus glycoprotein transfected in human Huh-7 cells cotransfected with HIV luciferase reporter vector expressing plasmid assessed as reduction in virus entry measured after 3 days by Bright-Glo luciferase assay. Type of data set: cell-based. The settings on record: Orthoebolavirus, Huh-7, 72 h. An outline of the steps:
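Huh7 cells were preincubated with varying compound concentrations for 1 h at 37 C. HIV-based luciferase reporter particles pseudotyped with EBOV GP were then added. Firefly luciferase activity was measured by Bright-Glo 3 days later.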
A general note: A reporter such as luciferase makes a cellular process visible.

Data set [6] has as its target T1, NPC intracellular cholesterol transporter 1 (Homo sapiens). Nature of the data set: Inhibition of NPC1 in human HeLa cells assessed as increase in cholesterol accumulation in subcellular localization at 5 uM incubated for 24 hrs by filipin-staining based immunofluorescence assay. Type of data set: cell-based. Put shortly:
as §1

Calls of active or inactive are those of the source. The rule behind the calls is not given here.

As a reminder, the CC50 is the concentration giving 50% cytotoxicity. A word on the EC50: it is the concentration at which the effect is half-maximal. `CN(C)CCOc1ccc(/C(=C(\CCCl)c2ccccc2)c2ccccc2)cc1`: in data set [1], the selectivity ratio is 7. Besides, the half-maximal cytotoxic concentration (CC50) at 72 h in data set [2] stood at 2500 nM. Further, the EC50 in data set [3] is 380 nM.

For the compound `CCOP(=O)(Cc1cccc(COc2ccccc2OC2CCN(Cc3ccc4nc(-c5ccc(OC(F)(F)F)cc5)[nH]c4c3)CC2)c1)OCC`, the selectivity ratio in data set [1] was found to be 2. The half-maximal cytotoxic concentration (CC50) at 72 h in data set [2] worked out at 4230 nM. Moreover, in data set [3], the half-maximal effective concentration (EC50) worked out at 1970 nM.

Take `CCOP(=O)(Cc1cccc(COc2ccccc2CC2CCN(Cc3ccc4nc(-c5ccccc5)[nH]c4c3)CC2)c1)OCC`: in data set [1], the selectivity ratio turned out to be 10. Further, in data set [4], the inhibition result is “Active”. The figures for the concentration for a half-maximal effect (EC50) in data set [5] and in data set [3] were 2920 nM and 930 nM, respectively. In addition, in data set [2], the half-maximal cytotoxic concentration (CC50) at 72 h is 9170 nM.

In the case of `CCOP(=O)(Cc1cccc(COc2ccccc2OC2CCN(Cc3ccc4nc(-c5ccccc5)[nH]c4c3)CC2)c1)OCC`, in data set [1], the selectivity ratio is 7. In addition, in data set [2], the CC50 at 72 h is 13100 nM. The concentration for a half-maximal effect (EC50) in data set [3] turned out to be 1880 nM.

On to `CCOP(=O)(Cc1ccc(COc2ccccc2OC2CCN(Cc3ccc4nc(-c5ccc(C(F)(F)F)cc5)[nH]c4c3)CC2)cc1)OCC`, for which, in data set [1], the selectivity ratio is 2. Further, in data set [2], the CC50 at 72 h was 3820 nM. For the same compound, the concentration for a half-maximal effect (EC50) in data set [3] was 1730 nM.

Turning to `CCOP(=O)(Cc1ccc(COc2ccccc2OC2CCN(Cc3ccc4nc(-c5ccccc5)[nH]c4c3)CC2)cc1)OCC`, the selectivity ratio in data set [1] was found to be 5. Moreover, the CC50 at 72 h in data set [2] stood at 14700 nM. Moreover, in data set [3], the EC50 worked out at 2950 nM.

With `CCOP(=O)(Cc1ccc(COc2ccccc2OC2CCN(Cc3ccc4nc(-c5cccc(C(F)(F)F)c5)[nH]c4c3)CC2)cc1)OCC`, in data set [1], the selectivity ratio stood at 3. For the same compound, in data set [2], the 50% cytotoxic concentration (CC50) at 72 h was 100000 nM. In data set [3], the concentration for a half-maximal effect (EC50) was found to be 29700 nM.

For `CCN(CC)CCO[C@H]1CC[C@@]2(C)C(=CC[C@@H]3[C@@H]2CC[C@]2(C)C(=O)CC[C@@H]32)C1`, the inhibition result in data set [6] is “Active”.

For the compound `CCOP(=O)(Cc1ccc(COc2ccccc2OC2CCN(Cc3ccc4nc(-c5cccc(OC(F)(F)F)c5)[nH]c4c3)CC2)cc1)OCC`, the selectivity ratio in data set [1] worked out at 5. Also, the CC50 at 72 h in data set [2] worked out at 14700 nM. For the same compound, the EC50 in data set [3] was 2950 nM.

In the case of `CCOP(=O)(Cc1ccc(COc2ccccc2CC2CCN(Cc3ccc4nc(-c5ccccc5)[nH]c4c3)CC2)cc1)OCC`, the selectivity ratio in data set [1] was 20. In addition, in data set [4], the inhibition entry is “Active”. Moreover, the EC50 in data set [5] is 1350 nM; in data set [3], 640 nM. Moreover, the 50% cytotoxic concentration (CC50) at 72 h in data set [2] stood at 13200 nM.

With `CCOP(=O)(Cc1cccc(COc2ccccc2CC2CCN(Cc3ccc4nc(-c5cccc(OC(F)(F)F)c5)[nH]c4c3)CC2)c1)OCC`, the selectivity ratio in data set [1] came to 5. Moreover, in data set [2], the half-maximal cytotoxic concentration (CC50) at 72 h was 4450 nM. Also, the half-maximal effective concentration (EC50) in data set [3] was found to be 870 nM.

On to `CCOP(=O)(Cc1ccc(COc2ccccc2OC2CCN(Cc3ccc4nc(-c5ccc(OC(F)(F)F)cc5)[nH]c4c3)CC2)cc1)OCC`, for which, in data set [1], the selectivity ratio amounted to 4. For the same compound, the CC50 at 72 h in data set [2] worked out at 4200 nM. For the same compound, in data set [3], the 50% effective concentration (EC50) worked out at 1190 nM.

Source of the values: ChEMBL document CHEMBL4732182, “Design, synthesis and biological evaluation of 2-substituted-6-[(4-substituted-1-piperidyl)methyl]-1H-benzimidazoles as inhibitors of ebola virus infection” (Eur J Med Chem, 2021).
